Series [1] has as its system Plasmodium falciparum. Kind of series: Antiplasmodial activity against chloroquine-sensitive Plasmodium falciparum D6 after 72 hrs by LDH assay. It counts as functional, organism-based. The note with it: Plasmodium falciparum, D6, 72 h; read-out: IC50.
Series [2] can be described thus: Antineuroinflammatory activity in LPS-stimulated rat neonatal microglia assessed as drug level causing 50% PMA-induced LDH release preincubated 15 mins prior to PMA challenge measured after 70 mins. It counts as functional. In a few lines:
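Neonatal rat microglia (2 × 10^5/well) primed with E. coli LPS 0.3 ng/mL for 17 h at 35.9 °C, washed with HBSS, given compound (0.01–10 μM) or DMSO 15 min, then PMA 1 μM; LDH read spectrophotometrically after 70 min; LDH50 relative to Triton X-100 (0.1%) release; duplicates.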
For orientation: LDH in the medium is a marker of cell lysis.

Series [3] in a line: Antineuroinflammatory activity in LPS-stimulated rat neonatal microglia assessed as inhibition of PMA-induced TXB2 production preincubated 15 mins prior to PMA challenge measured after 70 mins. It counts as functional, cell-based.
A short description of series [4]: Antineuroinflammatory activity in LPS-stimulated rat neonatal microglia assessed as inhibition of PMA-induced superoxide anion production preincubated 15 mins prior to PMA challenge measured after 70 mins. It counts as functional, cell-based.
A short description of series [5]: Cytotoxicity against LPS-stimulated rat neonatal microglia assessed as LDH release. In a few lines: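 Rat neonatal microglia (2×10^5/well) primed with E. coli LPS (0.3 ng/mL) for 17 h at 35.9 °C. Washed into HBSS, given compound (0.01-10 μM) or DMSO for 15 min, then PMA (1 μM) for 70 min, in duplicate. LDH release read spectrophotometrically. LDH50 is the concentration giving 50% of the LDH release seen with 0.1% Triton X-100.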

In series [6] the test system is Plasmodium falciparum. Nature of the series: Antiplasmodial activity against chloroquine-resistant Plasmodium falciparum W2 after 72 hrs by LDH assay. It counts as functional, organism-based. Conditions: Plasmodium falciparum, W2, 72 h; read-out: IC50.
Series [7] relates to Mycobacterium intracellulare. Nature of the series: Antimycobacterial activity against Mycobacterium intracellular ATCC 23068. It counts as functional, organism-based. In a few lines:
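Modified Franzblau method; samples serially diluted in 20% DMSO/saline, tested in duplicate; inoculum set by OD630; fluorescence read at 544ex/590em before and after incubation; ciprofloxacin drug control.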

In the next series the test system is Cryptococcus neoformans. Nature of the series: Antifungal activity against Cryptococcus neoformans ATCC 90113. It counts as functional, organism-based. In a few lines: (§1)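 Broth microdilution per modified CLSI method; samples serially diluted in 20% DMSO/saline, tested in duplicate; inocula set by OD630 of suspensions in incubation broth; growth read at 630 nm before and after incubation; amphotericin B drug control.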

In the next series the test system is Candida albicans. Nature of the series: Antifungal activity against Candida albicans ATCC 90028. It counts as functional, organism-based. The method in brief:
as §1

A further series relates to Vero. Nature of the series: Cytotoxicity against african green monkey Vero cells up to 4.6 ug/mL after 48 hrs by neutral red assay. It counts as cell-based. The note with it: chlorocebus sabaeus. In a few lines: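 Vero cells were seeded at 25,000 cells/well and incubated for 24 h, then exposed to serially diluted samples for 48 h. Viable cells were counted by Neutral Red assay, with doxorubicin as positive control. IC50 was taken from dose-response curves.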

≈ marks a conversion by molar mass, not a printed value.

By IC50 is commonly meant the concentration that gives 50% inhibition.

Consider `O[C@]12C=C(C3NCCc4c3[nH]c3ccccc43)[C@@H]3CCN(CCCC/C=C\CC1)C[C@@]31C[C@@H]3/C=C\CCCCN3[C@H]12` (stereo not given in full) [MANZAMINE D], for which the IC50 in the series on Plasmodium falciparum [1] was determined as 0.09 µg/mL (≈ 0.163 µM); in [3], 2.1 µM; in series [4], 2.45 µM; in the series with Plasmodium falciparum [6] it was 0.088 µg/mL (≈ 0.159 µM); in series [7], 0.1 µg/mL (≈ 0.181 µM); with Cryptococcus neoformans it was 0.8 µg/mL (≈ 1.45 µM). In addition, the IC50 in the series with Candida albicans turned out to be 15 µg/mL (≈ 27.1 µM). For the same compound, the values for the Activity (in [2]; in [5]; in the series on Vero) were 1 µM, “Toxic” and “Non-toxic”, respectively.

Source of the values: ChEMBL document CHEMBL1157729, “Structure-activity relationship and mechanism of action studies of manzamine analogues for the control of neuroinflammation and cerebral infections” (J Med Chem, 2010).
